Assay results published in ChEMBL document CHEMBL4229571, “Development of 13H-benzo[f]chromeno[4,3-b][1,7]naphthyridines and their salts as potent cytotoxic agents and topoisomerase I/IIα inhibitors” (2018).
“And” between values parts separate entries of the source, which are not always exact repeats. Equal entries are not always repeated.

How the values were obtained:
NCI-H23 = experiment: Cytotoxicity against human NCI-H23 cells assessed as growth inhibition after 72 hrs by SRB assay; type: functional
Summary of the method: (§1)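 SRB assay per NCI protocol: 2 × 10^3 cells/well seeded, compounds in DMSO/media added next day (day 0) in quadruplicate at 1 nM–10 μM final, DMSO <0.1%. After 72 h, TCA fixation overnight at 4°C, 0.4% SRB 1 h, dye dissolved in 10 mM Tris, A690 read; day 0 absorbance subtracted. GI50 = concentration giving 50% drop in net growth, mean of three experiments.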

HCT-15 = experiment: Cytotoxicity against human HCT15 cells assessed as growth inhibition after 72 hrs by SRB assay; type: functional; summary of the method: as §1
NUGC-3 = experiment: Cytotoxicity against human NUGC3 cells assessed as growth inhibition after 72 hrs by SRB assay; type: functional; summary of the method: as §1
ACHN = experiment: Cytotoxicity against human ACHN cells assessed as growth inhibition after 72 hrs by SRB assay; type: functional; summary of the method: as §1
PC-3 = experiment: Cytotoxicity against human PC3 cells assessed as growth inhibition after 72 hrs by SRB assay; type: functional; summary of the method: as §1
MDA-MB-231 = experiment: Cytotoxicity against human MDA-MB-231 cells assessed as growth inhibition after 72 hrs by SRB assay; type: functional; summary of the method: as §1
[1] = biological target: T1, DNA topoisomerase 1 (Homo sapiens) (UniProt P11387); experiment: Inhibition of recombinant human DNA topoisomerase 1 at 20 uM using supercoiled pBR322 DNA as substrate after 30 mins by densitometric analysis relative to control
T1 sequence (whole entry): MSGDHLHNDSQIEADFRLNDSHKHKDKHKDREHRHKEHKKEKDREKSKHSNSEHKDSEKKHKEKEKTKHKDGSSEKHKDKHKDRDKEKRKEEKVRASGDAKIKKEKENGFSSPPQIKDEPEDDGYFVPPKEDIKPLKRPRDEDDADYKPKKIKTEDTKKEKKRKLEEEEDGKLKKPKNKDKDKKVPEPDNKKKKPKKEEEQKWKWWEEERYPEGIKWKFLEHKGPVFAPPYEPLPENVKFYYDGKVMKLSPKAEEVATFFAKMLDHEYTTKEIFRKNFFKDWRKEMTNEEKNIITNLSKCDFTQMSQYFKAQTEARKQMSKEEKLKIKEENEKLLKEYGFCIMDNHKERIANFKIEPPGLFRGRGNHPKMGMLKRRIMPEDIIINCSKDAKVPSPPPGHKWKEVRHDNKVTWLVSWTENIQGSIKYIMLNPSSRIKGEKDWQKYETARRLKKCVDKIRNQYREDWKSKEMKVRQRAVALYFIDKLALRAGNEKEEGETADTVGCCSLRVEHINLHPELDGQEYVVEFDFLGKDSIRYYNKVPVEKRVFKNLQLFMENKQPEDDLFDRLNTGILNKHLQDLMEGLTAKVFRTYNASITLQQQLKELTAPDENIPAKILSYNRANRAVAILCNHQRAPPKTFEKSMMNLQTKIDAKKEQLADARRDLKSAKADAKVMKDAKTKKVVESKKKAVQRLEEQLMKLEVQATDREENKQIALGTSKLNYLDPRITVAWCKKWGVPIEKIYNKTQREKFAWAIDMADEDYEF
Summary of the method: (§2)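 Relaxation of 100 ng supercoiled pBR322 by 1 unit recombinant human topo I, 37 °C for 30 min, in 10 mM Tris-HCl pH 7.9, 150 mM NaCl, 0.1% BSA, 1 mM spermidine, 5% glycerol. Stopped with sarcosyl solution, run on 1% agarose/TAE at 15 V for 7 h, ethidium bromide stained, bands quantified by densitometry. Camptothecin as positive control. Compounds first screened at 100 μM; those over 30% inhibition retested at 20 μM.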

[2] = biological target: DNA topoisomerase 2-alpha (Homo sapiens) (UniProt P11388); experiment: Inhibition of recombinant human DNA topoisomerase 2-alpha at 20 uM using supercoiled pBR322 DNA as substrate after 30 mins by densitometric analysis relative to control
Summary of the method: (§3)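 200 ng supercoiled pBR322 with 4 units human topo IIα, 30 min at 30 °C, in 10 mM Tris–HCl pH 7.9, 50 mM NaCl, 5 mM MgCl2, 1 mM EDTA, 1 mM ATP, 15 μg/mL BSA. Stopped with EDTA, run on 1% agarose/TAE at 60 V for 1 h, bands quantified by densitometry. Etoposide as positive control. Screening at 100 μM; above 30% inhibition, retested at 20 μM.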

[3] = biological target: DNA topoisomerase 2-alpha (Homo sapiens) (UniProt P11388); experiment: Potency index, ratio of test compound activity to etoposide activity for recombinant human DNA topoisomerase 2-alpha at 20 uM
[4] = biological target: DNA topoisomerase 2-alpha (Homo sapiens) (UniProt P11388); experiment: Inhibition of recombinant human DNA topoisomerase 2-alpha at 100 uM using supercoiled pBR322 DNA as substrate after 30 mins by densitometric analysis relative to control; summary of the method: as §3
[5] = biological target: T1, DNA topoisomerase 1 (Homo sapiens); experiment: Potency index, ratio of test compound activity to camptothecin activity for recombinant human DNA topoisomerase 1 at 100 uM
[6] = biological target: T1, DNA topoisomerase 1 (Homo sapiens); experiment: Inhibition of recombinant human DNA topoisomerase 1 at 100 uM using supercoiled pBR322 DNA as substrate after 30 mins by densitometric analysis relative to control; summary of the method: as §2

Chain of DNA topoisomerase 2-alpha (Homo sapiens) (P11388 whole entry): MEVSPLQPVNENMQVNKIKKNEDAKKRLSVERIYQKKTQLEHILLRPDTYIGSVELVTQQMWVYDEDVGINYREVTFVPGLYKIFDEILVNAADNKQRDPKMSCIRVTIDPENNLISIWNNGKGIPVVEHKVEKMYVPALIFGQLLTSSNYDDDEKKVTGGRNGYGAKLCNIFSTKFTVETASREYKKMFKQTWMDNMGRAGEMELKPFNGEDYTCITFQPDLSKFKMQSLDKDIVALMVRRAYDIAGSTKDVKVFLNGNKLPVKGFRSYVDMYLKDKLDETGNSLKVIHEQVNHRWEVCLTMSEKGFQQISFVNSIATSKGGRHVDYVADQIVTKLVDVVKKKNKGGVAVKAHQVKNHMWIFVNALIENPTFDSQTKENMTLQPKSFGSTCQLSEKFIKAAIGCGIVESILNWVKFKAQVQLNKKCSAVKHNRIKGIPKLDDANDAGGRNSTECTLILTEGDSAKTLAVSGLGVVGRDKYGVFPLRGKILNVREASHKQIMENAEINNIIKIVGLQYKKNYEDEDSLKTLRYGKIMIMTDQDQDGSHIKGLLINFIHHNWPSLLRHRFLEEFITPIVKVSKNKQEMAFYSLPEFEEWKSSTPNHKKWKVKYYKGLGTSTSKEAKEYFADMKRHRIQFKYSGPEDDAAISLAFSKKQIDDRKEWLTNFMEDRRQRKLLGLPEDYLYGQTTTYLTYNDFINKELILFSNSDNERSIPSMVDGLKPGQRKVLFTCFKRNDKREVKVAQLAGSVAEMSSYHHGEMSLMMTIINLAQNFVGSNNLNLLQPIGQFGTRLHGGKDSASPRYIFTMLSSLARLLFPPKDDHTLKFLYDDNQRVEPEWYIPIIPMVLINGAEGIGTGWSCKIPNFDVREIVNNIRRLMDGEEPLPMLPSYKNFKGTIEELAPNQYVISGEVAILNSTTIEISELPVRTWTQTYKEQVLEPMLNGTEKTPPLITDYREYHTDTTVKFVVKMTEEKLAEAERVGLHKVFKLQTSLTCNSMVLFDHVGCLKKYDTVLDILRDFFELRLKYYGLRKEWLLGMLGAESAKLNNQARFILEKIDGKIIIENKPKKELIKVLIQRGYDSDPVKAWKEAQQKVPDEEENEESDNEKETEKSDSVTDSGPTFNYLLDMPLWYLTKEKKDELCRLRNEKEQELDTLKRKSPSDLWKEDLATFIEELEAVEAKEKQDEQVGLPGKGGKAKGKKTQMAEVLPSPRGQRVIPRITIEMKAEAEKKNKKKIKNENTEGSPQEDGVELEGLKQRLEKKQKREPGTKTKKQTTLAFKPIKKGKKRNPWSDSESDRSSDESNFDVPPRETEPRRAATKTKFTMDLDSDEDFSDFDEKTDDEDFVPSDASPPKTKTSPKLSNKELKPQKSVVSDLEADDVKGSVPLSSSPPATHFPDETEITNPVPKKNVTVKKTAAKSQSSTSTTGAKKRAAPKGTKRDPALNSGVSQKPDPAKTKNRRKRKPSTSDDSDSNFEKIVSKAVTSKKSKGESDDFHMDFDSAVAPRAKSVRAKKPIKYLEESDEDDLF

| SMILES | GI50 (HCT-15; Homo sapiens, HCT-15, 72 h) [nM] | GI50 (NUGC-3; Homo sapiens, NUGC-3, 72 h) [nM] | GI50 (ACHN; Homo sapiens, ACHN, 72 h) [nM] | GI50 (NCI-H23; Homo sapiens, NCI-H23, 72 h) [nM] | GI50 (PC-3; Homo sapiens, PC-3, 72 h) [nM] | GI50 (MDA-MB-231; Homo sapiens, MDA-MB-231, 72 h) [nM] | further results |
| --- | --- | --- | --- | --- | --- | --- | --- |
| Cc1ccc(-c2c3c(nc4cnc5ccccc5c24)-c2ccccc2OC3)cc1 [listing 1 of 3 here] | 4230 | 3850 | 2400 | – | – | – | GI50 (NCI-H23): > 10000 nM; GI50 (PC-3): 5020 nM; GI50 (MDA-MB-231): 5620 nM |
| CC(C)(C)c1cc2c(c(C(C)(C)C)c1)OCc1cc3c(cnc4ccccc43)nc1-2 | > 10000 | > 10000 | > 10000 | > 10000 | > 10000 | > 10000 | – |
| Cc1c2c(nc3cnc4ccccc4c13)-c1c(ccc3ccccc13)OC2 | > 10000 | > 10000 | > 10000 | > 10000 | > 10000 | > 10000 | – |
| Cc1ccc2c(c1)-c1nc3cnc4ccccc4c3c(C)c1CO2 | > 10000 | > 10000 | > 10000 | > 10000 | > 10000 | > 10000 | – |
| c1ccc2c(c1)OCc1cc3c(cnc4ccccc43)nc1-2 | > 10000 | > 10000 | > 10000 | > 10000 | > 10000 | > 10000 | – |
| Cc1ccc(-c2c3c(nc4cnc5ccccc5c24)-c2ccccc2OC3)cc1 [listing 2 of 3 here] | – | – | – | – | – | – | inhibition [1]: 11.1%; inhibition [2]: 38.3%; Ratio [3]: 1.25 |
| Cc1ccc2c(c1)-c1nc3cnc4ccccc4c3cc1CO2 | > 10000 | > 10000 | > 10000 | > 10000 | > 10000 | > 10000 | – |
| Clc1ccc2c(c1)-c1nc3cnc4ccccc4c3cc1CO2 [listing 1 of 3 here] | – | – | – | – | – | – | GI50 (NCI-H23): 900 nM; GI50 (HCT-15): 1090 nM; GI50 (NUGC-3): 1160 nM; GI50 (ACHN): 1080 nM; GI50 (PC-3): 1670 nM; GI50 (MDA-MB-231): 1050 nM |
| Fc1ccc2c(c1)-c1nc3cnc4ccccc4c3cc1CO2 [listing 1 of 3 here] | – | – | – | – | – | – | inhibition [1]: 4.2%; inhibition [4]: 14.5% and 12.2%; Ratio [5]: 1.32 |
| COc1ccc(Br)c2c1OCc1c-2nc2cnc3ccccc3c2c1C | > 10000 | > 10000 | > 10000 | > 10000 | > 10000 | > 10000 | – |
| Clc1ccc2c(c1)-c1nc3cnc4ccccc4c3cc1CO2 [listing 2 of 3 here] | – | – | – | – | – | – | inhibition [6]: 1.7% and 12.3%; inhibition [4]: 0% |
| Fc1ccc2c(c1)-c1nc3cnc4ccccc4c3cc1CO2 [listing 2 of 3 here] | 2200 | 1850 | – | 1870 | – | 2200 | GI50 (ACHN): 3200 nM; GI50 (PC-3): 2790 nM |
| Cc1c2c(nc3cnc4ccccc4c13)-c1cc(F)ccc1OC2 | > 10000 | > 10000 | > 10000 | > 10000 | > 10000 | > 10000 | – |
| Cc1c2c(nc3cnc4ccccc4c13)-c1cc(Br)ccc1OC2 | > 10000 | > 10000 | > 10000 | > 10000 | > 10000 | > 10000 | – |
| Cc1ccc(-c2c3c(nc4cnc5ccccc5c24)-c2cc(Cl)ccc2OC3)cc1 | > 10000 | > 10000 | > 10000 | > 10000 | > 10000 | > 10000 | – |
| c1ccc2c3c(ccc2c1)OCc1cc2c(cnc4ccccc42)nc1-3 | > 10000 | > 10000 | > 10000 | > 10000 | > 10000 | > 10000 | – |
| COc1cccc2c1C(=O)c1c(O)c3c(c(O)c1C2=O)C[C@@](O)(C(=O)CO)C[C@@H]3O[C@H]1C[C@H](N)[C@H](O)[C@H](C)O1 [DOXORUBICIN] | 77 | 86 | 80 | 90 | 76 | 68 | – |
| Cc1ccc(-c2c3c(nc4cnc5ccccc5c24)-c2ccccc2OC3)cc1 [listing 3 of 3 here] | – | – | – | – | – | – | GI50 (NCI-H23): 2060 nM; GI50 (HCT-15): 2720 nM; GI50 (NUGC-3): 2700 nM; GI50 (ACHN): 2280 nM; GI50 (PC-3): 1530 nM; GI50 (MDA-MB-231): 1790 nM |
| Cc1c2c(nc3cnc4ccccc4c13)-c1cc(C(C)(C)C)cc(C(C)(C)C)c1OC2 | > 10000 | > 10000 | > 10000 | > 10000 | > 10000 | > 10000 | – |
| Cc1c2c(nc3cnc4ccccc4c13)-c1cc(Cl)ccc1OC2 | > 10000 | > 10000 | > 10000 | > 10000 | > 10000 | > 10000 | – |
| Fc1ccc2c(c1)-c1nc3cnc4ccccc4c3cc1CO2 [listing 3 of 3 here] | – | – | – | – | – | – | GI50 (NCI-H23): 1030 nM; GI50 (HCT-15): 1560 nM; GI50 (NUGC-3): 1370 nM; GI50 (ACHN): 1000 nM; GI50 (PC-3): 1270 nM; GI50 (MDA-MB-231): 1230 nM |
| COc1cccc2c1OCc1c-2nc2cnc3ccccc3c2c1C [listing 1 of 3 here] | – | – | – | – | – | – | inhibition [6]: 14.4% and 10.2%; inhibition [4]: 0% and 23.5% |
| Clc1ccc2c(c1)-c1nc3cnc4ccccc4c3cc1CO2 [listing 3 of 3 here] | 1570 | 2210 | – | 1180 | 1500 | – | GI50 (ACHN): 2560 nM; GI50 (MDA-MB-231): 2720 nM |
| Cc1c2c(nc3cnc4ccccc4c13)-c1cc(Cl)cc(Cl)c1OC2 | > 10000 | > 10000 | > 10000 | > 10000 | > 10000 | > 10000 | – |
| COc1cccc2c1OCc1c-2nc2cnc3ccccc3c2c1C [listing 2 of 3 here] | 1790 | 2620 | 2190 | 1560 | 1610 | 1520 | – |
| Brc1ccc2c(c1)-c1nc3cnc4ccccc4c3cc1CO2 | > 10000 | > 10000 | > 10000 | > 10000 | > 10000 | > 10000 | – |
| COc1cccc2c1OCc1c-2nc2cnc3ccccc3c2c1C [listing 3 of 3 here] | – | – | – | – | – | – | GI50 (NCI-H23): 2390 nM; GI50 (HCT-15): 1290 nM; GI50 (NUGC-3): 1560 nM; GI50 (ACHN): 2010 nM; GI50 (PC-3): 2060 nM; GI50 (MDA-MB-231): 1670 nM |
